Screening data (PubChem)
APJ agonist = agonists of human apelin receptor APJ, primary screen, CHO-K1 cells, PathHunter beta-arrestin, luminescence; P35414; 0% DMSO wells, 100% apelin; activation, % at 20 µM; 330,000 tested, 0.11% active;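 active means activation more than six SD over the plate average, tested at 20 µM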
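Material: engineered CHO-K1 APJ arrestin reporter cells; amount: 1000 CHO-K1 reporter cells seeded per well; incubation: compound stimulation 90 min at 25 °C, detection 60 min; signal: luminescent beta-gal fragment complementation, chemiluminescent substrate; read-out basis: APJ agonist activity; controls: DMSO-only wells as negative, 10 nM Apelin-13 as positive control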
CXCR6 block = CXCR6 receptor inhibitors, primary screen, cell-based, beta-arrestin, luminescence, CHO-K1 PathHunter, 1536-well; 360,000 tested, 0.36% active; AID 602244, 2012; inhibition, % at 20 µM; in the data active means inhibition above about 34%, passing the limit was not always enough;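 further: antagonist mode with CXCL16 agonist at 10 nM final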
m5-HT2A agonist = mouse Htr2a agonists via beta-arrestin recruitment, primary screen, cell-based, luminescence; activation, % at 7.6 µM; 5-hydroxytryptamine receptor 2A (Mus musculus), P35363; 360,000 tested, 0.66% active; CHO-K1 mHTR2A beta-arrestin complementation; percent of 30 µM serotonin response;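 active means activation above a run cutoff, the mean activation of all tested compounds plus 3 SD, cut at about 14% in these data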
Target sequence (P35363 whole entry, looked up): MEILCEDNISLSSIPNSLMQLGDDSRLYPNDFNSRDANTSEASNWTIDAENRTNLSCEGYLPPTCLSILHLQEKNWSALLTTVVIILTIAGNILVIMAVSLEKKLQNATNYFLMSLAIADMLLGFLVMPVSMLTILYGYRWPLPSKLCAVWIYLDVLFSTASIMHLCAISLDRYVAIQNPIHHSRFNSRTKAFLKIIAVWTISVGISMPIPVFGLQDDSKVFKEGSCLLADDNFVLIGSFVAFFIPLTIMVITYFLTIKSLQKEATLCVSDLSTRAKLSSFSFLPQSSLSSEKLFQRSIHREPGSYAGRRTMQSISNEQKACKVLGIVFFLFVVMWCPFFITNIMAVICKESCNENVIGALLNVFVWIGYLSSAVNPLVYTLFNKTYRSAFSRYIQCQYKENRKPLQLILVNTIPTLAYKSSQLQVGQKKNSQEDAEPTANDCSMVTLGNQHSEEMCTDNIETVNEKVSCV
APJ antag = antagonists of human apelin receptor APJ, primary screen, CHO-K1 cells, beta-arrestin complementation, luminescence; P35414; inhibition, % at 20 µM; 330,000 tested, 0.32% active; AID 2521, 2010;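 active means inhibition above about 40% at 20 µM, limit read from the data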;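 further: cells challenged with 10 nM apelin-13 agonist together with compound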
CCR6 antagonist = CCR6 receptor antagonists, primary screen, cell-based, CHO-K1, luminescence, beta-arrestin, uHTS; inhibition, % at 20 µM; 340,000 tested, 0.49% active; CHO-K1 CCR6 PathHunter beta-arrestin, CCL20-stimulated;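 active means compounds whose inhibition of the agonist-driven luminescence signal at 20 µM reaches about 50%, limit read from the data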;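 further: cells stimulated with CCL20 at 14 nM final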
EBI2 block = EBI2 receptor antagonists, beta-arrestin recruitment, primary screen, cell-based, luminescence, 7a,25-OHC stimulation, uHTS; G-protein coupled receptor 183 (Homo sapiens), P32249; 7a,25-OHC stimulated; inhibition, % at 5 µM; 360,000 tested, 0.81% active; AID 651636, 2012; in the data active means inhibition above about 38%;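 further: enzyme fragment complementation signal reports receptor beta-arrestin coupling in cells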
CXCR6 confirm = CXCR6 receptor antagonists, confirmation, cell-based, single concentration, beta-arrestin, luminescence | inhibition, % at 20 µM | 700 tested, 65% active | CHO-K1 CXCR6 PathHunter beta-arrestin | shares compounds with CXCR6 block;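 active means mean inhibition over four retests above 40%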;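 further: receptor stimulated with 10 nM CXCL16 agonist; beta-galactosidase fragment complementation upon beta-arrestin recruitment to receptor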
Each line names hits and unclear results; the compound was inactive in the other large screens (follow-up assays come after a bar, where shown). Most compounds without a hit are left out; they make up all but 2.1% or so of the library.

Cc1c(Cl)cccc1NC(=S)NC(=O)c1cncc(Br)c1	CXCR6 block 42 | CXCR6 confirm inactive
Cc1ccccc1N1CC(C(=O)Nc2ccc(S(=O)(=O)NCC3CCCO3)cc2)CC1=O (stereo unspecified)	none
Cc1ccc(NC(=O)c2cc(C(C)(C)C)nn2Cc2ccccc2)cc1	none
CC1=C(CO)C(=O)OC([C@@H](C)C2CC[C@H]3C4C[C@H]5O[C@]56[C@@H](O)C=CC(=O)[C@]6(C)C4CC[C@]23C)C1 (stereo partly specified)	CXCR6 block 44, EBI2 block 55 (no result: APJ agonist, APJ antag) | CXCR6 confirm 48
Cc1c(Cl)cccc1NC(=O)CSc1nnc(CCNC(=O)OC(C)(C)C)o1	none
CC(CN1CCCC1)OC(=O)c1ccc(Cl)cc1 (stereo unspecified)	CXCR6 block 84 | CXCR6 confirm inactive
CCOc1ccc(C(=O)NC2CCN(C(=S)NCc3ccco3)CC2)cc1	none
N#Cc1cc(Sc2ccccn2)c(Sc2ccccn2)cc1C#N	none
COc1cccc(-n2nc(C#N)c(Cl)cc2=O)c1	CXCR6 block 50, APJ antag 49, EBI2 block 47 | CXCR6 confirm 51
COc1ccccc1/C=C/C(=O)Oc1cccc2cccnc12	none
O=C(NC(=S)N1CCN(c2c(Cl)cccc2[N+](=O)[O-])CC1)c1cccs1	CXCR6 block 38 | CXCR6 confirm inactive
O=C(CSc1cccc2cccnc12)N1CCCC1	CXCR6 block 52, CCR6 antagonist 70 | CXCR6 confirm 69
COc1ccc2cc3cc(C(=O)N4CCCC(C)C4)oc3nc2c1 (stereo unspecified)	none
COc1ccc2c(CN(C)Cc3ccccc3)cc(=O)oc2c1	none (no result: APJ agonist, APJ antag, CCR6 antagonist)
Cc1oc2c(c1C(=O)Nc1cccc(C(=O)O)c1)CCCC2	none
COc1ccc(N2CCN(c3oc(COc4ccccc4Cl)nc3C#N)CC2)cc1	none
Cc1cc2nc(N3C(=O)CNC3=S)sc2cc1C	CXCR6 block 50 (no result: CCR6 antagonist) | CXCR6 confirm 61
Cc1cccc(NS(=O)(=O)c2ccc(C)c(C(=O)NCC(c3cccs3)N3CCOCC3)c2)c1 (stereo unspecified)	none (no result: APJ agonist, APJ antag)
CCOC(=O)c1ccc(NC(=O)c2nc(S(=O)(=O)Cc3ccccc3)ncc2Cl)cc1	CXCR6 block 70, CCR6 antagonist 89, EBI2 block 42 | CXCR6 confirm 73
O=C(COc1ccc(F)cc1Br)NCc1ccccn1	none
Cc1c(Cl)cc(-n2cnnn2)cc1[N+](=O)[O-]	none
CC(=O)N1CCN(C(=O)c2cc3ccccc3o2)CC1	none
COc1cccc(N(C(=O)c2ccco2)c2nc(-c3sc(NC(=O)c4ccco4)nc3C)cs2)c1	none
Nc1cc[n+](CC(=O)c2ccc3c(c2)OCCO3)cc1	none
CCOc1ccc(S(=O)(=O)N2CCN(C(=O)c3ccc(Cl)c(S(=O)(=O)N4CCOCC4)c3)CC2)cc1	none (no result: APJ agonist, APJ antag)
O=C(Cc1ccccc1)N1CCC(c2nc3ccccc3[nH]2)CC1	CXCR6 block 40 | CXCR6 confirm inactive
Cc1nn2c(NCc3ccccn3)cc(C(C)C)nc2c1-c1ccccc1	CXCR6 block 49, CCR6 antagonist 52 | CXCR6 confirm inactive
Cc1cccc2c1N(CCOc1ccc(C(C)(C)C)cc1)C(=O)C2=O	none
O=C(NC1CC1)c1ccc(CN(c2ccccc2)S(=O)(=O)c2ccccc2)cc1	none
O=[N+]([O-])c1ccc(Sc2cccc3cccnc23)c([N+](=O)[O-])c1	CXCR6 block 53, CCR6 antagonist 56 | CXCR6 confirm 70
Cc1ccc(C)c(CSc2nnc([C@@H](N)C(C)C)o2)c1	none
COc1ccc(/C=C/c2ccc3cccc(O)c3n2)c(OC)c1OC	CXCR6 block 38, CCR6 antagonist 61 | CXCR6 confirm 44
CCOC(=O)c1sc(NC(=O)CC(C)c2ccccc2)nc1C (stereo unspecified)	none
O=C(CCCN1C(=O)c2ccccc2C1=O)Nc1ccccc1C(=O)N1CCOCC1	CXCR6 block 66 | CXCR6 confirm inactive
Cc1cc(NC(=O)CSc2nnc(-c3cccnc3)n2C2CCCCC2C)no1 (stereo unspecified)	none
Nc1nc(COc2ccccc2)cs1	CXCR6 block 59 | CXCR6 confirm inactive
Cc1ccc(C(=O)N/C(=C\c2ccco2)C(=O)NCCN2CCCCC2)cc1C	none
CCNC(=S)N/N=C(\C)c1ccc(Cl)s1	CXCR6 block 41 | CXCR6 confirm inactive
O=C(Nc1ccc2c(c1)OCCO2)C(C1CC1)N1CCN(C/C=C/c2ccccc2)CC1 (stereo unspecified)	none (no result: APJ agonist, APJ antag, CCR6 antagonist)
COc1ccc([C@H]2CC(=O)C=C(c3ccc4c(c3)OCO4)C2)cc1	none
Cc1cc(C(=O)CN2C(=O)NC3(CCCc4ccccc43)C2=O)c(C)n1Cc1cccs1 (stereo unspecified)	none
Cc1nnc(NC(=O)c2cc(-c3ccncc3)nc3c(C)cccc23)s1	CXCR6 block 45 | CXCR6 confirm inactive
CCCOc1ccc(C(=O)NNC(=S)NC(=O)c2cccs2)cc1	CXCR6 block 53, CCR6 antagonist 64 | CXCR6 confirm inactive
COc1ccc(CN2CCN(c3ccccn3)CC2)c(OC)c1C	none
COC(=O)c1ccc(/C=C(\C#N)C(=O)NC(C)c2ccccc2)cc1 (stereo unspecified)	CXCR6 block 40, CCR6 antagonist 53 | CXCR6 confirm 55
CCNC1=C(Cl)C(=O)c2ccccc2C1=O	none
C[C@@H]1CC[C@H](Cc2ccc(-n3cccc3)cc2)N1C(=O)OC(C)(C)C	CXCR6 block 53 (no result: APJ agonist, APJ antag, CCR6 antagonist) | CXCR6 confirm inactive
CC(=O)OCCNc1cc(Sc2nc3ccccc3[nH]2)c2nonc2c1[N+](=O)[O-]	CXCR6 block 96, CCR6 antagonist 103, EBI2 block 59 (no result: APJ agonist, APJ antag) | CXCR6 confirm 105
O=C1c2cccc3c([N+](=O)[O-])ccc(c23)C(=O)N1Cc1cccnc1	CXCR6 block 60 (no result: APJ agonist, APJ antag, CCR6 antagonist) | CXCR6 confirm 65
CC1=NN(/C(=N\c2nnc(C)s2)Nc2ccc(C(C)(C)C)cc2)[C@H](c2ccc(C)cc2)S1	CXCR6 block 40 | CXCR6 confirm inactive
Cc1cnc(C(=O)Nc2cccc3cccnc23)cn1	CXCR6 block 51, CCR6 antagonist 56 (no result: APJ agonist, APJ antag) | CXCR6 confirm inactive
Cc1ccc(S(=O)(=O)NCCC(=O)NCCOc2ccccc2)cc1	none
Cc1ccc(C(=O)c2cc([N+](=O)[O-])ccc2N2CCN(C)CC2)cc1	CXCR6 block 59 | CXCR6 confirm inactive
